# In ChEMBL document CHEMBL3992536, “Discovery of a Novel Series of Orally Bioavailable and CNS Penetrant Glucagon-like Peptide-1 Receptor (GLP-1R) Noncompetitive Antagonists Based on a 1,3-Disubstituted-7-aryl-5,5-bis(trifluoromethyl)-5,8-dihydropyrimido[4,5-d]pyrimidine-2,4(1H,3H)-dione Core” (J Med Chem, 2017):
# Calls of active or inactive are those of the source. The rule behind the calls is not given here.
# Assays:
# [1] = biological target: T1, Glucagon-like peptide 1 receptor (Homo sapiens, UniProt P43220); assay: Antagonist activity at human GLP-1R expressed in TREx293 cells co-expressing cAMP sensitive luciferase assessed as inhibition of GLP1 (7 to 36 residues) amide-induced cAMP accumulation after 90 mins by GloSensor cAMP assay; format: functional, cell-based
# Method in brief: (§1)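 GloSensor cAMP luminescence read-out in TREx293 HEK cells expressing GLP-1R. IC50 and pIC50 come from the concentration–response curves. n = 3, reported as average ± SEM.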
# [2] = biological target: T1, Glucagon-like peptide 1 receptor; assay: Antagonist activity at human GLP-1R expressed in TREx293 cells co-expressing cAMP sensitive luciferase assessed as inhibition of exendin-4-induced cAMP accumulation after 90 mins by GloSensor cAMP assay; format: functional, cell-based; method in brief: as §1
# [3] = biological target: T1, Glucagon-like peptide 1 receptor; assay: Antagonist activity at human GLP-1R expressed in TREx293 cells co-expressing cAMP sensitive luciferase assessed as inhibition of GLP1 (7 to 36 residues) amide-induced cAMP accumulation after 90 mins by GloSensor cAMP assay relative to GLP-1; format: functional, cell-based
# Method in brief: (§2)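 TREx293 HEK cells expressing GLP-1R, GloSensor cAMP read-out. The minimum response is expressed as % of the GLP-1 response (GLP-1 min). n = 3, average ± SEM.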
# [4] = biological target: T1, Glucagon-like peptide 1 receptor; assay: Antagonist activity at human GLP-1R expressed in TREx293 cells co-expressing cAMP sensitive luciferase assessed as inhibition of exendin-4-induced cAMP accumulation after 90 mins by GloSensor cAMP assay relative to GLP-1; format: functional, cell-based; method in brief: as §2
# [5] = Plasma clearance in Sprague-Dawley rat at 1 mg/kg, iv or 3 mg/kg via oral gavage by LC-MS/MS analysis; format: ADME, organism-based
# Method in brief: (§3)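 Rat PK study with dosing at 1 mg/kg iv and 3 mg/kg po. The study reports plasma clearance (mL min⁻¹ kg⁻¹), t1/2 (min), Vss (L/kg) and oral bioavailability F (%).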
# [6] = Half life in Sprague-Dawley rat at 1 mg/kg, iv or 3 mg/kg via oral gavage by LC-MS/MS analysis; format: ADME, organism-based; conditions: in vivo; method in brief: as §3
# [7] = Volume of distribution at steady state in Sprague-Dawley rat at 1 mg/kg, iv or 3 mg/kg via oral gavage by LC-MS/MS analysis; format: ADME, organism-based; conditions: in vivo, read-out: Vdss; method in brief: as §3
# [8] = Oral bioavailability in Sprague-Dawley rat at 3 mg/kg via gavage by LC-MS/MS analysis; format: ADME, organism-based; conditions: in vivo; method in brief: as §3
# Glucagon receptor = Glucagon receptor (Homo sapiens, UniProt P47871); assay: Antagonist activity at glucagon receptor (unknown origin)
# Cytochrome P450 1A2 = biological target: T2, Cytochrome P450 1A2 (Homo sapiens, UniProt P05177); assay: Inhibition of CYP1A2 in human liver microsomes using phenacetin as substrate preincubated for 15 mins followed by NADPH addition measured after 8 mins by LC-MS/MS analysis; format: ADME
# T2 sequence (P05177 whole entry): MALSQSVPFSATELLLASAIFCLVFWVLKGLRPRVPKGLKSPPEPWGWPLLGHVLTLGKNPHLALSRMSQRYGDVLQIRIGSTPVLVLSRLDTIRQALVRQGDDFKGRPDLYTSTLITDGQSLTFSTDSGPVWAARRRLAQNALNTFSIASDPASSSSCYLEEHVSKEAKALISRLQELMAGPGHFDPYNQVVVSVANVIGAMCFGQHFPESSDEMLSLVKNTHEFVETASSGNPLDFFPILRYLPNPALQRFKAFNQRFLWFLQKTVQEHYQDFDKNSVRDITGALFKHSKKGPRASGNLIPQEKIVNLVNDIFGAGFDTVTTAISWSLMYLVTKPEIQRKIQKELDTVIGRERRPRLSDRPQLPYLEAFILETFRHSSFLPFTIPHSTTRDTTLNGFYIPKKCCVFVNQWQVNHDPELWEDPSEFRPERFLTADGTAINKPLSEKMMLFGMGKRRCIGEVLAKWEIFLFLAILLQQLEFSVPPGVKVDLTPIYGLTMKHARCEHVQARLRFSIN
# Cytochrome P450 2C9 = Cytochrome P450 2C9 (Homo sapiens, UniProt P11712); assay: Inhibition of CYP2C9 in human liver microsomes using diclofenac as substrate preincubated for 15 mins followed by NADPH addition measured after 8 mins by LC-MS/MS analysis; format: ADME
# Cytochrome P450 3A4 = Cytochrome P450 3A4 (Homo sapiens, UniProt P08684); assay: Inhibition of CYP3A4 in human liver microsomes using midazolam as substrate preincubated for 15 mins followed by NADPH addition measured after 8 mins by LC-MS/MS analysis; format: ADME
# Cytochrome P450 2D6 = Cytochrome P450 2D6 (Homo sapiens, UniProt P10635); assay: Inhibition of CYP2D6 in human liver microsomes using dextromethorphan as substrate preincubated for 15 mins followed by NADPH addition measured after 8 mins by LC-MS/MS analysis; format: ADME
# [9] = Fraction unbound in rat plasma at 5 uM after 4 hrs by LC-MS/MS based equilibrium dialysis method; format: ADME, cell-free
# [10] = Fraction unbound in human plasma at 5 uM after 4 hrs by LC-MS/MS based equilibrium dialysis method; format: ADME, cell-free
# [11] = Drug uptake in Sprague-Dawley rat plasma at 3 mg/kg via oral gavage after 1 hr by LC-MS/MS analysis; format: ADME, organism-based
# Method in brief: (§4)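 Rat distribution study: single 3 mg/kg oral dose. Plasma (ng/mL) and brain concentrations are measured at 1 h, and brain/plasma Kp is calculated from them.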
# [12] = Drug uptake in Sprague-Dawley rat brain at 3 mg/kg via oral gavage after 1 hr by LC-MS/MS analysis; format: ADME, organism-based; conditions: read-out: Drug uptake; method in brief: as §4
# [13] = Ratio of drug level in Sprague-Dawley rat brain to plasma at 3 mg/kg via oral gavage after 1 hr by LC-MS/MS analysis; format: ADME, organism-based; method in brief: as §4
# [14] = biological target: T1, Glucagon-like peptide 1 receptor; assay: Non-competitive antagonism/negative allosteric modulation of human GLP-1R expressed in TREx293 cells co-expressing cAMP sensitive luciferase assessed as inhibition of fixed concentration of GLP1 (7 to 36 residues) amide-induced cAMP accumulation by measuring decrease in GLP-1 maximum response at 0.3 to 10 uM after 90 mins by GloSensor cAMP assay; format: functional, cell-based
# Method in brief: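 A full GLP-1 (7−36) amide concentration–response curve is run in GLP-1R TREx293 HEK cells with GloSensor cAMP detection. It is repeated in the presence of increasing fixed concentrations of antagonist, and the decrease in the GLP-1 maximal response is followed. n = 3.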
# [15] = biological target: T3, Glucagon-like peptide 1 receptor (Mus musculus) (UniProt O35659); assay: Antagonist activity at GLP-1R in C57BL/6J mouse primary islets assessed as inhibition of exendin-4-induced increase in glucose-stimulated insulin secretion at 1 uM after 60 mins by radio-immunoassay
# T3 sequence (whole entry): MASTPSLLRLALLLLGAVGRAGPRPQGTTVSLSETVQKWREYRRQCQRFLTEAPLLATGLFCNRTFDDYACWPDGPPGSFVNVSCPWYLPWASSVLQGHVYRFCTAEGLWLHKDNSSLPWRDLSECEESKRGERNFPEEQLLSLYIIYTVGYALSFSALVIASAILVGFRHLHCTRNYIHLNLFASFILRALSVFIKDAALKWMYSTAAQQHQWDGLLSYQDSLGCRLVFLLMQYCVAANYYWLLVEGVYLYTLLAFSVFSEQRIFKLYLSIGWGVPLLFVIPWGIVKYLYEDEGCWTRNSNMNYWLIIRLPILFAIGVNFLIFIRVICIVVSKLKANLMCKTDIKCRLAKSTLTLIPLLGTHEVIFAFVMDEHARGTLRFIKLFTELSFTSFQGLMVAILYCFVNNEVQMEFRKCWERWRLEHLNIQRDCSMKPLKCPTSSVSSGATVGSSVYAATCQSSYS
# [16] = biological target: T1, Glucagon-like peptide 1 receptor; assay: Antagonist activity at GLP-1R (unknown origin)
# Rattus norvegicus [17] = assay: Decrease in blood insulin level in Sprague-Dawley rat at 10 mg/kg, po pretreated for 30 mins followed by glucose challenge measured up to 150 mins by oral glucose tolerance test; format: functional, organism-based
# Method in brief: (§5)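 OGTT in male Sprague-Dawley rats with surgically implanted carotid cannulae, randomized to compound (10 mg/kg po) or vehicle. Dosing is 30 min before a 2 g/kg glucose gavage at time 0. Carotid blood is sampled at intervals for whole blood glucose and insulin.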
# Rattus norvegicus [18] = assay: Increase in blood glucose level in Sprague-Dawley rat at 10 mg/kg, po pretreated for 30 mins followed by glucose challenge measured up to 150 mins by oral glucose tolerance test; format: functional, organism-based; method in brief: as §5
# T1 sequence (P43220 whole entry, the tested form may be a part): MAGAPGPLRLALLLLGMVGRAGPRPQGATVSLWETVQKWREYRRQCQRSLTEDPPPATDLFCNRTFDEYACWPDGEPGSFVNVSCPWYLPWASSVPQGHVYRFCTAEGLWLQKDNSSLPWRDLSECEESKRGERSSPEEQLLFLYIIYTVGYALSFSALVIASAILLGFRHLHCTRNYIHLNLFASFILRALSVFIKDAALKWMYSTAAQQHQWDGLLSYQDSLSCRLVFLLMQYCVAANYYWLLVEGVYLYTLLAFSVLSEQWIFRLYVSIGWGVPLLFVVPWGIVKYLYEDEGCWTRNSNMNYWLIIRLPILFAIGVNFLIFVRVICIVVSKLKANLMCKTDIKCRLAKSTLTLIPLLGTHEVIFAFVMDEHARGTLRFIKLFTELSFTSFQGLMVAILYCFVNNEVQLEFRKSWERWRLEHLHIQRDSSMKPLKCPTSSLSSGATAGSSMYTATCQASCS
# Cytochrome P450 2C9, sequence (P11712 whole entry): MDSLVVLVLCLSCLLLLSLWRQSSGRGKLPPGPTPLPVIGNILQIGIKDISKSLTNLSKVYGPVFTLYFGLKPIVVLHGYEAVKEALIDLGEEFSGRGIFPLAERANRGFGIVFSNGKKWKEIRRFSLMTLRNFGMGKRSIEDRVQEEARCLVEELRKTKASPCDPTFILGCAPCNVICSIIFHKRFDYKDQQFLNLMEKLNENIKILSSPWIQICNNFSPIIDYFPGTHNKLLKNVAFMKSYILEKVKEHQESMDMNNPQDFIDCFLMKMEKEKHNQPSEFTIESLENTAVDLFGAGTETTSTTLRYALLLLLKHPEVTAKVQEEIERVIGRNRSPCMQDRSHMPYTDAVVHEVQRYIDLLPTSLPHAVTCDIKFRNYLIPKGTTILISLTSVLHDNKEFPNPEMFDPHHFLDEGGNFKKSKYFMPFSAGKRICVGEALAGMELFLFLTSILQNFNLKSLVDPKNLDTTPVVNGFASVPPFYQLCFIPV
# Cytochrome P450 2D6, sequence (P10635 whole entry): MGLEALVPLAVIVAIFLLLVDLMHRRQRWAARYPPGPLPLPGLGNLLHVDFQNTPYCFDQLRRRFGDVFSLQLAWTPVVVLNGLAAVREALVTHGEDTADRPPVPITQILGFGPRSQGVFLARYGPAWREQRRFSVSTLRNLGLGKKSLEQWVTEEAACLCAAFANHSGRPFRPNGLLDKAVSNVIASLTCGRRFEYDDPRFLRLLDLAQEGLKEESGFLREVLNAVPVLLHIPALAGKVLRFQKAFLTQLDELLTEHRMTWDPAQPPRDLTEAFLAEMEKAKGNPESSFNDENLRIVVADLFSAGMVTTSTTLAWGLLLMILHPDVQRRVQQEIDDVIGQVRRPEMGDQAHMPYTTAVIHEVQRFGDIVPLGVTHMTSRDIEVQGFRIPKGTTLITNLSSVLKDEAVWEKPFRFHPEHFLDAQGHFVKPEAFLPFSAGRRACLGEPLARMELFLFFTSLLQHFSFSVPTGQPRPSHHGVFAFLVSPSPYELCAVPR
# Glucagon receptor, sequence (P47871 whole entry): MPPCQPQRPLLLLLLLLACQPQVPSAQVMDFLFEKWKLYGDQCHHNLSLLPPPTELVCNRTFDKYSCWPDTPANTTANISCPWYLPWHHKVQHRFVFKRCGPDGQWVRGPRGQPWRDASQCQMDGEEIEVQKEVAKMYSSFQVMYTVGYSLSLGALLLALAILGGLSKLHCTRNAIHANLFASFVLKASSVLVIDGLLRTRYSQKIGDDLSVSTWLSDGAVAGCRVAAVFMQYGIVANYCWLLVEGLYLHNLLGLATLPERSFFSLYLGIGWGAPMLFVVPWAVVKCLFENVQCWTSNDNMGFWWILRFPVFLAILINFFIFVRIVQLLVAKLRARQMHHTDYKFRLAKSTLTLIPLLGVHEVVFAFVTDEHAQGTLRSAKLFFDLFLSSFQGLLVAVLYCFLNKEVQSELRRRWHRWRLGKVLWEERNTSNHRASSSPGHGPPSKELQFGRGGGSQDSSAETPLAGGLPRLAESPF
# Cytochrome P450 3A4, sequence (P08684 whole entry): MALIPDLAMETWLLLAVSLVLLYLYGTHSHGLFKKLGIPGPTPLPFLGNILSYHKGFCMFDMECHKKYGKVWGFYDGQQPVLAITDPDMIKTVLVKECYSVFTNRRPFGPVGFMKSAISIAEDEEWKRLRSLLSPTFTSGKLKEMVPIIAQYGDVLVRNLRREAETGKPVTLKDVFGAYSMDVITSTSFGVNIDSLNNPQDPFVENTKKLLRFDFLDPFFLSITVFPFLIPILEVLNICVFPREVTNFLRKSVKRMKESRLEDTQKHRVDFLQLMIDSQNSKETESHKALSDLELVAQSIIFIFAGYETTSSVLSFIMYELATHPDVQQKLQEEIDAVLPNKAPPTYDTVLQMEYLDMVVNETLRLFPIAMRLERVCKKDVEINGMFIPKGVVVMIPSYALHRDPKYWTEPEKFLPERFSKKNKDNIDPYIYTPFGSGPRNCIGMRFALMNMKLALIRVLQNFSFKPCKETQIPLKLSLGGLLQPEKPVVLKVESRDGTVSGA
Compound,IC50 [1],IC50 [2],Emin [3],Emin [4],clearance [5],half-life [6],Vd [7],bioavailability [8],IC50 (Glucagon receptor),IC50 (Cytochrome P450 1A2),IC50 (Cytochrome P450 2C9),IC50 (Cytochrome P450 3A4),IC50 (Cytochrome P450 2D6),"fraction unbound at 4 h, 5 µM [9]","fraction unbound at 4 h, 5 µM [10]",concentration at 1 h [11],concentration at 1 h [12],Kp at 1 h [13],inhibition [14],inhibition [15],other results
COc1cccc(C2=NC(C(F)(F)F)(C(F)(F)F)c3c(n(CC(C)C)c(=O)[nH]c3=O)N2)c1,7.2 µM,7.2 µM,22.7%,26.4%,–,–,–,–,–,–,–,–,–,–,–,–,–,–,–,–,–
COc1ccc2c(c1)N(c1ccccc1F)C(=O)[C@@]2(CCC(=O)O)NC(=O)c1cc2ccccc2cn1,–,–,–,–,–,–,–,–,–,–,–,–,–,–,–,–,–,–,–,–,IC50 [16]: 21 µM
Cn1c2c(c(=O)n(C)c1=O)C(C(F)(F)F)(C(F)(F)F)NC(c1ccc(Cl)cc1)=N2,0.65 µM,0.69 µM,20.9%,19.7%,4.79 mL/min/kg,9.78 h,3.57 L/kg,50%,> 30 µM,4.01 µM,0.41 µM,> 30 µM,> 30 µM,0.011,0.007,45 ng/mL,65.1 ng/g,1.45,Dose-dependent effect,Active,Activity (Rattus norvegicus [17]): Active; Activity (Rattus norvegicus [18]): Active

# More lines, in order of falling IC50 [1], values ahead:
IC50 [1],IC50 [2],Emin [3],Emin [4],clearance [5],half-life [6],Vd [7],bioavailability [8],IC50 (Glucagon receptor),IC50 (Cytochrome P450 1A2),IC50 (Cytochrome P450 2C9),IC50 (Cytochrome P450 3A4),IC50 (Cytochrome P450 2D6),"fraction unbound at 4 h, 5 µM [9]","fraction unbound at 4 h, 5 µM [10]",concentration at 1 h [11],concentration at 1 h [12],Kp at 1 h [13],inhibition [14],inhibition [15],Compound,other results
5.9 µM,5.8 µM,16.8%,23.9%,36.4 mL/min/kg,2.42 h,0.69 L/kg,100%,> 30 µM,> 30 µM,3.78 µM,16.4 µM,8.13 µM,0.002,0.003,1140 ng/mL,37.1 ng/g,0.03,–,–,COc1cccc(C2=NC(C(F)(F)F)(C(F)(F)F)c3c(n(-c4ccc(Cl)cc4)c(=O)[nH]c3=O)N2)c1,–
1.3 µM,1.5 µM,36.2%,32%,–,–,–,–,–,–,–,–,–,–,–,–,–,–,–,–,O=c1[nH]c(=O)n(Cc2ccccc2)c2c1C(C(F)(F)F)(C(F)(F)F)N=C(c1cccs1)N2,–
0.61 µM,0.69 µM,16.4%,15.5%,3.64 mL/min/kg,0.7 h,0.22 L/kg,–,> 30 µM,25 µM,0.47 µM,> 30 µM,21.2 µM,0.005,0.005,76.7 ng/mL,2.4 ng/g,0.02,Dose-dependent effect,Active,Cn1c2c(c(=O)n(C)c1=O)C(C(F)(F)F)(C(F)(F)F)N=C(c1cccc([N+](=O)[O-])c1)N2,–
